# Rows were chosen to be rich in hits. Some 3.1% of all compounds tested hit in one or more screens of this group.
# Bfl-1 A1 inh: caspase 3/7 activation in MEF A1-2A-BIM cells, primary screen, A1 inhibitor project, cell-based, luminescence, HTS. Caspase-Glo 3/7 luminescence, 3 h; percent of clofoctol response, vehicle zero. caspase activation, % (test concentration not listed). 330,000 compounds, 0.066% hits. AID 2462, 2010;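 active means over half of replicate activation scores above 10%, or exactly half above 10 with the replicate mean above 10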
# T cruzi repl: inhibitors of intracellular T. cruzi growth, primary screen, luminescence, NIH3T3 host cells; T. cruzi beta-gal in NIH3T3, 90 h; inhibition, % (concentration not given with the values); 300,000 compounds, 1.4% hits; AID 1885, 2009;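 active means mean inhibition across valid replicates above about 55%, limit read from the data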;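 further: signal also drops with host cell toxicity which is not excluded here; 0% = plate median of DMSO wells and 100% = zero luminescence signal; higher percent means less beta-gal luminescence so fewer parasites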
#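 compound dosing = single 50 nL compound addition per well in DMSO | material = NIH/3T3 host cells with β-galactosidase reporter T. cruzi | input = 5,000 host fibroblasts per well | timing = ≥90 h infection period, 3 h prior cell attachment | read-out basis = percent inhibition of parasite-derived β-gal signal | detection = GalScreen β-gal luminescence, detergent lysis, 60 min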
# CSC inhib: cancer stem cell viability inhibitors, primary screen, luminescence. cancer stem cell-like cells viability. inhibition, % at 7.5 µM. 300,000 compounds, 1.1% hits. AID 2717, 2010; in the data active means inhibition above about 75%; tested in HMLE shEcad cells
# Calb FLC: C. albicans growth inhibition with fluconazole, primary screen, CaCi-2 strain, Alamar Blue fluorescence. growth inhibition, % (concentration not given with the values). 300,000 compounds, 0.57% hits. AID 1979, 2009. C. albicans CaCi-2 + fluconazole, 48 h;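 active means growth inhibition above about 58% in most replicates, limit read from the data, passing the limit was not always enough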;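 further: all wells also contain fluconazole at 8 µg/ml as a sub-toxic cotreatment; 0% = median of DMSO wells and 100% = median of geldanamycin control wells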
# Beta apoptosis: inhibitors of cytokine-induced beta cell apoptosis, primary screen, luminescence; INS-1E cytokine-induced death, ATP luminescence, 48 h; percent of positive-control rescue, neutral wells zero; protection from apoptosis, % (test concentration not listed); 300,000 compounds, 0.8% hits; AID 435005, 2010;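 active means Every replicate reaches about 75%, or at least half do and their mean reaches it too, limit read from the data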;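 further: 0% = cytokine-treated negative control wells and 100% = positive control rescue; higher means more ATP so stronger rescue from cytokine killing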
# TAG inh: inhibitors of triacylglycerol accumulation, primary screen, cell-based, uHTS, fluorescence, H9c2; inhibition, % at 12.5 µM; AID 651582, 2012; 230,000 compounds, 0.66% hits; H9c2 cells, Nile Red lipid (TAG) fluorescence; cells loaded with 200 µM oleic acid;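 active means pattern-corrected inhibition of lipid staining of at least 50% with the nuclear-stain viability signal not falling by more than 50%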;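 further: 0% = DMSO wells and 100% = triacsin C control wells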
# Numbers without * were called inactive; ? = inconclusive; nt = no result shown.
SMILES,Bfl-1 A1 inh,T cruzi repl,CSC inhib,Calb FLC,Beta apoptosis,TAG inh
COc1ccc(-c2nn(-c3ccccc3)cc2CNC(=O)c2cccc([N+](=O)[O-])c2)cc1,0,66*,-6,15,24,3
Cc1cccc2nc(CNC(=O)CC3C(=O)NCCN3Cc3cccc(F)c3)cn12 (stereo unspecified),-1,58*,18,7,-5,nt
CSc1nc2ccc3nc(NC(=O)c4ccc(C)cc4)sc3c2s1,0,4,24,1,-4,36
C=C(C)COc1ccc(-c2nc(N)ncc2-c2ccc(Br)cc2)c(O)c1,0,20,107*,0,-2,nt
C[C@@H]1COC(=O)[C@@H](CC(=O)OC(C)(C)C)C/C=C\C[C@@H](CC(=O)NCCO)C(=O)N1,nt,nt,nt,nt,nt,3
COc1ccc(N2C(=O)c3ccccc3C(C)(C)C2=O)cc1,0,-2,-7,-1,1,nt
CC(C)Cc1nnc(NC(=O)c2cccc(S(=O)(=O)N3CCN(C)CC3)c2)s1,0,60*,40,-3,4,1
O=C(Nc1ccc(Cl)c([N+](=O)[O-])c1)Nc1nc2ccccc2s1,0,6,81*,2,6,nt
Nc1nnc(-c2cccc([N+](=O)[O-])c2)s1,0,-4,-1,0,-4,nt
Cc1c(C)c2cccnc2c2ncccc12,0,nt,nt,nt,100*,7
Cc1nc2ccccn2c1C(=O)N/N=C/c1ccc([N+](=O)[O-])o1,1,71*,12,100*,-34,11
CC(=O)Nc1sc(C)c(C)c1C(=O)OCC(=O)N(CC(C)C)c1c(N)n(Cc2ccccc2)c(=O)[nH]c1=O,0,35,81*,nt,-5,-5
CCc1noc(C)c1C(=O)N(CC)CC(=O)Nc1cc(Cl)ccc1C,0,nt,-6,nt,2,-9
CCOc1ccccc1NC(=O)c1sc2nc(C)nc(N3CCOCC3)c2c1C,0,11,-8,-3,-10,nt
c1ccc(Nc2nc(NCC3CCCO3)c3ccccc3n2)cc1 (stereo unspecified),0,93*,10,?,31,13
CCOC(=O)CS(=O)(=O)c1nc(-c2ccc(F)cc2)cc(C(F)(F)F)n1,1,-77,99*,3,nt,18
C=CCn1c(SCc2ccc(F)cc2)nnc1-c1sc2nc(C)cc(C)c2c1N,4,63*,-8,-2,2,-3
COc1ccccc1C(=O)COC(=O)CN1C(=O)C2CC=CCC2C1=O (stereo unspecified),0,-1,0,nt,0,3
CC(=O)OCC12COC3c4ccccc4OC(C)(CC1C)C3C2C (stereo unspecified),-1,1,-6,106*,2,-6
Cc1c(Cl)ccc2c1NC(=O)[C@]21N[C@@H](Cc2ccccc2)[C@H]2C(=O)N(c3ccc(F)cc3)C(=O)[C@H]21,0,29,2,89*,0,nt
O=C(Nc1cc(Sc2nc3ccccc3s2)cc([N+](=O)[O-])c1)c1ccccc1F,0,65*,61,7,6,-1
O=C(Nc1cccc(C(F)(F)F)c1)Nc1ccc(N2CCCC2)c(S(=O)(=O)Nc2ccccc2Cl)c1,-1,54,78*,5,103*,nt
COCCOc1ccc(C(F)(F)F)cc1NC(=O)COC(=O)Cc1c[nH]c2ccccc12,0,nt,nt,nt,0,15
O=C1CN(C(=O)COc2cccc(F)c2)c2ccccc2N1,0,3,nt,5,5,nt
CCOc1cc(C)c(C(C)C)cc1S(=O)(=O)n1cnc(C)c1,0,55*,-2,-18,3,nt
SMILES,Bfl-1 A1 inh,T cruzi repl,CSC inhib,Calb FLC,Beta apoptosis,TAG inh
CCN(CC)C(=S)SSC(=S)N(CC)CC,0,26,-11,100*,?,49
COc1ccc(Nc2nc(NCC3CCCO3)nc(N)c2[N+](=O)[O-])cc1 (stereo unspecified),-1,-14,-1,-2,-2,-9
Cc1nnc(C)c2c(C)n(C(c3ccccc3)c3ccccc3)c(C)c12,1,59*,14,-3,-4,nt
Cn1c(SCC(=O)NC2CCS(=O)(=O)C2)nc2ccccc21 (stereo unspecified),0,nt,-18,nt,-5,0
O=S(=O)(Nc1nc2ccccc2s1)c1ccc(Br)s1,0,-10,32,89*,7,nt
CC(C)Nc1nc(NC(C)C)nc(N(C#N)CCOc2ccc(Cl)cc2Cl)n1,0,73*,55,-6,26,nt
Cc1ccc(C)c(S(=O)(=O)NCc2ccc(C(=O)N3CCC(Cc4ccccc4)CC3)cc2)c1,0,64*,37,4,5,nt
COc1cc(OC)c2ccc(=O)oc2c1C(CCN1CCCC(C)C1)c1ccc2c(c1)OCO2 (stereo unspecified),0,21,3,-40,2,42
O=[N+]([O-])c1ccc(/C=N/Nc2nc(N3CCCC3)nc(N3CCCC3)n2)o1,0,64*,-11,?,1,nt
Cc1c(C(=O)N(Cc2ccc(Cl)cc2)C2CCS(=O)(=O)C2)oc2ccccc12 (stereo unspecified),0,23,-16,0,-3,nt
CCOC(=O)c1cc(-c2cccs2)nc2c1c(C)nn2-c1ccccn1,0,7,104*,0,65,5
CCCCCCCc1ccc(-c2ccc(O)cc2)nc1,-1,41,85*,-15,-2,nt
CC(C)=CC(=O)O[C@@H]1Cc2cc3ccc(=O)oc3cc2OC1(C)C,-1,nt,-12,nt,1,-1
CCN1CCN(c2cc(C)c3cc(NC(=O)Cc4ccccc4OC)ccc3n2)CC1,-1,71*,3,-6,1,12
O=C(CNC(=O)c1ccccc1)N/N=C/c1ccc([N+](=O)[O-])o1,-1,59*,-8,-3,19,nt
Oc1nc(Nc2ccc(F)cc2)sc1/C=C1\C=Nc2ccccc21,-1,13,66,0,8,10
C/C(=N\NC(=O)c1nn(C)c(C)c1Br)c1ccc(NC(=O)C2CCCC2)cc1,-1,nt,-10,112*,2,0
COc1ccc(C(=O)N/N=C/c2ccccc2OC(=O)c2ccccc2)cc1,-3,36,nt,-2,102*,nt
COc1cc(/C=N/NC(=O)c2ccc(CN(C)S(=O)(=O)c3ccc(C)cc3)cc2)ccc1O,1,2,78*,0,8,-10
Cc1cc(OCc2cc(C(=O)N3CCN(CC4CC4)CC3)no2)cc(C)c1Cl,0,20,31,-8,0,nt
CC1CCN(C(=O)c2ccc3c(c2NCCO)C(=O)c2ccccc2C3=O)CC1,0,23,10,11,15,118*

# High-throughput results as filed in PubChem BioAssay.
